Screening data: PubChem, several laboratories
NR1D1 modulator: modulators of Rev-erb alpha DNA binding, primary screen, biochemical, FITC-DNA, fluorescence polarization, uHTS; Nuclear receptor subfamily 1 group D member 1 (Homo sapiens), P20393; Rev-erbα–FITC-DNA binding, 90 min; activity, % at 10 µM; 370,000 tested, 0.79% active; AID 1259318, 2017;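 active = activity above about 14%, limit read from the data; passing the limit was not always enough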;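 note: 0% = DMSO wells with 35 nM protein and 100% = DMSO wells with 750 nM protein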
Target sequence (P20393 whole entry, looked up): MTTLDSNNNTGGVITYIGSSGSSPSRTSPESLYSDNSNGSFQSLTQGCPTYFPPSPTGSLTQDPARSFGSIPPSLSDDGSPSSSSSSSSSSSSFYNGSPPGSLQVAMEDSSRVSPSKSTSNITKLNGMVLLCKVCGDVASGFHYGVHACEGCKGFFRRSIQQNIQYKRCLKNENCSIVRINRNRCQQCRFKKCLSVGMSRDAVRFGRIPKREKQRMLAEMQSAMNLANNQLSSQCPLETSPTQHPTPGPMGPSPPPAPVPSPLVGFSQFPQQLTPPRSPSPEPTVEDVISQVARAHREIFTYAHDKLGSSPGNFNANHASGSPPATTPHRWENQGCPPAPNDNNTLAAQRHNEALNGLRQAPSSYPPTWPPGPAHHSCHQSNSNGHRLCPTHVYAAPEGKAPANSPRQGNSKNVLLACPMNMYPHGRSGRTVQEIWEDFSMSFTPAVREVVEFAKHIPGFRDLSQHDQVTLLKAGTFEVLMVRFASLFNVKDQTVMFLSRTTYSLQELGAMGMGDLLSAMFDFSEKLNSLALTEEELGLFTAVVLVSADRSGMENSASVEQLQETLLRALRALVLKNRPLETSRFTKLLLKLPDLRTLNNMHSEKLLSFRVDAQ
MsrA act: bovine MsrA enzyme activators, primary screen, biochemical, absorbance, HTS; 360,000 tested, 0.3% active; Methionine sulfoxide reductase A (Bos taurus); activation, % at 10.6 µM; AID 602163, 2012; purified bovine MsrA, absorbance read-out; in the data active = activation above about 7.5%;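 note: 0% = vehicle and 100% = reference activator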
MsrA inh: bovine MsrA enzyme inhibitors, primary screen, biochemical, absorbance, HTS. Methionine sulfoxide reductase A (Bos taurus). purified bovine MsrA, absorbance read-out. inhibition, % at 15.5 µM. 360,000 tested, 0.75% active; in the data active = inhibition above about 4.5%;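 note: 0% = vehicle wells with enzyme and 100% = reference inhibitor wells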
ARFGAP1 inhibitor: inhibitors of rat ARFGAP1 GAP activity, primary screen, biochemical, fluorescence polarization, GDP tracer | Arfgap1-stimulated ARF1 GTP hydrolysis, GDP FP detection | inhibition, % at 16.5 µM | 360,000 tested, 0.26% active | AID 651572, 2012;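 active = inhibition above a per-plate limit, mean inhibition of low control wells plus 3 SD, cut at about 25% in these data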;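 note: 0% = DMSO wells with enzyme and 100% = wells lacking Arfgap1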
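system = rat Arfgap1 catalytic domain, aa 1-136 | technique = FP, GDP Alexa 633 tracer displaced from anti-GDP antibody, 620/688 nm | compound = one concentration, 16.5 µM, DMSO 1.26% | medium = HEPES-based buffer, pH 7.5 | timing = compound-enzyme preincubation 20 min, reaction 120 min, detection 60 min, 25 °C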
HGIII-sPLA2 inh: human group III sPLA2 inhibitors, primary screen, biochemical, QFRET, BODIPY PC-A2 liposome substrate; QFRET BODIPY PC-A2 liposome hydrolysis, fluorescence; Group 3 secretory phospholipase A2 (Homo sapiens), Q9NZ20; AID 743126, 2013; inhibition, % at 12.2 µM; 370,000 tested, 0.56% active;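 active = inhibition above mean plus 3 SD of compounds lying within the high and low control bounds, cut at about 19% in these data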;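 note: 0% = median of test compound wells and 100% = no enzyme DMSO wells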
ASAP1 inh: inhibitors of human ASAP1 ArfGAP activity, primary screen, biochemical, fluorescence polarization | Arf-GAP with SH3 domain, ANK repeat and PH domain-containing protein 1 (Homo sapiens), … | ASAP1-stimulated ARF1 GTP hydrolysis, GDP FP detection | inhibition, % at 16.5 µM | 360,000 tested, 0.19% active; in the data active = inhibition above about 25%;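 note: 0% = vehicle with enzyme and substrate and 100% = no enzyme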
hGIII sPLA2 conf: human group III sPLA2 inhibitors, confirmation, biochemical, QFRET, triplicate | 2,000 tested, 34% active | AID 743280, 2014 | inhibition, % at 12.2 µM | shares compounds with HGIII-sPLA2 inh | recombinant hGIII-sPLA2, BODIPY PC-A2 QFRET fluorescence;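 active = mean inhibition across triplicates above the hit cutoff set in the earlier primary screen, cut at about 19% in these data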;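 note: 0% = enzyme with DMSO and 100% = DMSO wells lacking enzyme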
BODIPY interf: 535nm fluorescence optical interference, confirmation, artefact control for HGIII-sPLA2 inhibitor project, biochemical, QFRET. 2,000 tested, 8.5% active. shares compounds with HGIII-sPLA2 inh. inhibition, % at 12.2 µM. BODIPY FL product fluorescence interference;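 active = average inhibition above the solvent-only control mean plus 3 SD, cut at about 6% in these data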;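 note: 0% = DMSO with substrate plus product and 100% = DMSO with substrate alone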
BODIPY interf DR: 535nm fluorescence optical interference, dose response, artefact control for HGIII-sPLA2 inhibitor project, biochemical, QFRET | 240 tested, under 10 active | AID 743455, 2014 | IC50, µM | shares compounds with HGIII-sPLA2 inh | BODIPY FL product fluorescence interference, cell-free;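 active = IC50 at or below 10 µM; inactive = IC50 above 10 µM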
Starred values were filed as active, the others as inactive; x = no result given. Sampled rows, rich in hits. Any-hit rate of the full collection: about 2.7%.

SMILES | NR1D1 modulator | MsrA act | MsrA inh | ARFGAP1 inhibitor | HGIII-sPLA2 inh | ASAP1 inh | hGIII sPLA2 conf | BODIPY interf | others
CC(C)CC1C(=O)N2CCC[C@H]2C2(O)O[C@](NC(=O)C3C=C4c5cccc6[nH]c(Br)c(c56)C[C@H]4N(C)C3)(C(C)C)C(=O)N12 (stereo partly drawn) | 3 | x | x | x | x | x | x | x
CC(C)C[C@H]1COc2ccc(Cl)cc2S(=O)(=O)N1Cc1cn(Cc2ccc(C(F)(F)F)cc2)nn1 | 4 | x | x | x | 5 | x | x | x
CS(=O)(=O)c1ccccc1C(=O)Nc1cc(Cl)ccc1-n1cncn1 | 4 | -5 | 0 | -9 | 5 | -9 | x | x
COc1cccc(-n2sc3c(c2=S)-c2cc(OC)ccc2NC3(C)C)c1 | 7 | -2 | 1 | -4 | 27* | 3 | 17 | 0
CC1(C)CCCN(C(=O)c2ccc3c(c2NCCO)C(=O)c2ccccc2C3=O)C1 | 0 | 0 | 1 | -9 | 26* | 16 | 36* | -14 | BODIPY interf DR=>122
CCCN1CCS(=O)(=O)N(Cc2cn(Cc3ccc(F)cc3)nn2)C(C(=O)OC)C1 (stereo not drawn) | -4 | x | x | x | 6 | x | x | x
O=S(=O)(NNc1ncc(C(F)(F)F)cc1Cl)c1ccc(F)cc1F | -2 | 2 | 1 | -2 | 27* | 1 | 30* | 29*
COc1ccc(/C=C/C(=O)Nc2ccccc2)cc1OC | -2 | -1 | 2 | 3 | 12 | 6 | x | x
N#Cc1c(Cl)nsc1NN | -1 | 1 | 3 | 6 | 20* | -6 | 19 | 14*
CCn1c(-c2csc3c2CCCC3)n[nH]c1=S | -1 | 3 | 1 | 7 | 29* | 0 | 30* | 2 | BODIPY interf DR=>122
Cc1sc2nc(CN3CCOCC3)[nH]c(=O)c2c1-c1ccccc1 | -4 | -3 | 1 | 14 | 15 | 3 | x | x
CCOC(=O)c1ccc(N2CCN(c3ccccc3F)CC2)c(NC(=O)Nc2cccc(OC)c2)c1 | 1 | -7 | 1 | 4 | 21* | 4 | -10 | -16
Cc1cc2c(cc1C)-n1nnnc1C(N1CCN(c3ccccn3)CC1)C(c1ccc3c(c1)OCO3)=N2 (stereo not drawn) | 5 | x | -1 | -1 | -3 | 2 | x | x
Cc1ccc(OCCN2CCC2(C)C(=O)Nc2ccc3c(c2)OCCO3)cc1 (stereo not drawn) | -2 | 1 | 1 | -3 | 4 | -8 | x | x
COCCn1cnc2c(c1=O)c1nc3ccccc3nc1n2/N=C/c1ccco1 | 3 | -6 | 1 | 2 | 19* | -6 | 5 | -9
CC(Sc1ncnc2sc(-c3ccccc3)cc12)C(=O)N1CCNC1=O (stereo not drawn) | -1 | -4 | 0 | 5 | 4 | 2 | x | x
CC(C)(C)NC(=S)N1CCC2CC1c1cc(-c3ccc4c(c3)OCO4)ccc12 (stereo not drawn) | 5 | -9 | 0 | 12 | 22* | -6 | 5 | -18
CCN(CC)S(=O)(=O)c1cccc(NC(=O)COC(=O)c2[nH]c(C)c(C(C)=O)c2C)c1 | -5 | -3 | 0 | 7 | -1 | -2 | x | x
Cc1ccc(NC(=S)NC2CCCC2)c(C)c1 | -7 | 0 | 0 | -3 | 19* | 7 | 17 | -2
CCCCn1c(-c2nn(C)c(C)c2Cl)n[nH]c1=S | 3 | 5 | 0 | -6 | 20* | -5 | 24* | -4
O=C(NNc1nc(-c2ccccc2)cs1)c1ccco1 | 2 | 0 | -1 | 0 | 27* | -3 | 29* | 4 | BODIPY interf DR=>122
Nn1cnnc1N/N=C/c1ccc(F)cc1 | -4 | 7 | 0 | -6 | 0 | -14 | x | x
O=C(Nc1cccc(F)c1)c1cccc2c1C(=O)N(C1CCCCC1)C2 | 2 | -2 | 1 | -12 | 9 | 9 | x | x
CSc1n[nH]c(=O)n1-c1cccc(Cl)c1 | 4 | -3 | -1 | -1 | 20* | 8 | -1 | -6
O=NC1=C(c2c(O)[nH]c3ccccc23)CCCC1 | -3 | -3 | 1 | 2 | 12 | 1 | x | x
SMILES | NR1D1 modulator | MsrA act | MsrA inh | ARFGAP1 inhibitor | HGIII-sPLA2 inh | ASAP1 inh | hGIII sPLA2 conf | BODIPY interf | others
CCOC(=O)C1=CN(Cc2ccco2)S(=O)(=O)NC1c1ccc(C(F)(F)F)cc1 (stereo not drawn) | -6 | -1 | -1 | 4 | -17 | 11 | x | x
CN(c1ccc(NC(=O)CCc2c[nH]c3ccccc23)cc1)c1ccccn1 | 10 | x | 0 | -1 | -38 | -2 | x | x
CC[n+]1c(/C=C(\C)SC)sc2ccccc21 | x | 2 | 4 | -13 | -3 | -8 | x | x
Cc1ccc2c(c1)c(C)c(C)n2CC(O)CN1CCCCC1C (stereo not drawn) | -1 | 2 | 0 | 0 | 22* | 4 | 20* | -19
CCOc1ccc(NC(=O)CSc2ccc(-c3ccccn3)nn2)cc1 | -4 | -2 | 0 | -5 | 19* | 8 | -5 | -22
C/C(=N\NC(=O)CSCc1ccc([N+](=O)[O-])cc1)c1ccccc1O | 1 | -2 | 1 | 2 | 21* | -5 | 14 | -7
CN(C)c1ccc(Nc2ccc([N+](=O)[O-])cn2)cc1 | 9 | -7 | 2 | -3 | 39* | 10 | 44* | 6.5*
Cn1cccc1CC(=O)NNC(=S)Nc1ccc(Cl)cc1 | -5 | -5 | 0 | 8 | 24* | 2 | 27* | 2
CC12CCCC[C@@H]1CCC1C2CCC2(C)C1CC[C@@]2(O)CNCCO (stereo partly drawn) | -2 | 0 | 0 | 7 | 25* | -2 | 0 | -9
O=c1cc(-c2ccccc2Cl)oc2cc(O)cc(O)c12 | -10 | 1 | 0 | -2 | -7 | 8 | x | x
COc1ccc(OC)c2c1sc(=NC(=O)C(C)(C)C)n2C | -1 | -1 | -1 | 2 | 5 | -4 | x | x
Cc1ccc(Nc2n[nH]c(=S)s2)cc1 | -5 | 4 | 1 | 7 | 24* | 2 | 34* | 0 | BODIPY interf DR=>122
CN(C)c1ccc(N=Nc2cccc(F)c2)cc1 | 12 | -12 | 1 | -6 | 13 | -10 | x | x
COC(=O)c1ccc(CCc2cc(O)c(Br)cc2O)cc1 | 3 | -4 | 0 | 3 | 30* | 2 | 9 | 2
